ChEMBL document CHEMBL1129286, “In vitro and in vivo studies of benzisoquinoline ligands for the brain synaptic vesicle monoamine transporter” (J Med Chem, 1996)

Legend:
Mus musculus [1] = assay: Competition of compound for the in vivo localization of [11C] Methoxytetrabenazine in mouse Hyphalamus; %ID/g (%injected dose/g); assay type: functional, organism-based
Summary of the method: (§1)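 CD-1 mice anesthetized with diethyl ether, given by tail vein a mixture of [11C]methoxytetrabenazine (100-300 µCi) plus 10 mg/kg test compound in 10% ethanol in saline, then allowed to recover. Controls received radiotracer in saline with no competitor. Killed under ether at 15 min, regional brain radioactivity read as %ID/g; mean ± SD, unpaired Student's t-test versus controls.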

Mus musculus [2] = assay: Competition of compound for the in vivo localization of [11C] Methoxytetrabenazine in mouse Striatum; %ID/g (%injected dose/g); assay type: functional, organism-based; summary of the method: as §1
[3] = target: Synaptic vesicular amine transporter (Rattus norvegicus, UniProt Q01827); assay: In vitro inhibition of [3H]- Methoxytetrabenazine binding to rat brain vesicular monoamine transporter 2 (VMAT2)
Synaptic vesicular amine transporter, sequence (Q01827 whole entry): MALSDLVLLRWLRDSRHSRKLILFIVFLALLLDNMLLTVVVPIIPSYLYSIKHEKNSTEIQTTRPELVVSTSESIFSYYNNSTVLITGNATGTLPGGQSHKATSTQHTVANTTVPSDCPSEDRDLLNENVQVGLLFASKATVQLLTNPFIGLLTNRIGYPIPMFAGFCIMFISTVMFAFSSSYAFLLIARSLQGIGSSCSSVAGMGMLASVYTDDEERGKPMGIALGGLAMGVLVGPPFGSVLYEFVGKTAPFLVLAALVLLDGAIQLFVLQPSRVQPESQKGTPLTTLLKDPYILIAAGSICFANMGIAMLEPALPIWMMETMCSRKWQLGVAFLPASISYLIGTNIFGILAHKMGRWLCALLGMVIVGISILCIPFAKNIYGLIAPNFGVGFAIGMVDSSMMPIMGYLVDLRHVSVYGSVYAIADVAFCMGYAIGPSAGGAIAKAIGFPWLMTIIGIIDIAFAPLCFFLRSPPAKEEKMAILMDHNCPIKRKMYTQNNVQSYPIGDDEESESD
Summary of the method: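 Autoradiographic competition on rat brain coronal sections (20, caudate-putamen level) on slides. Sections prewashed at 25 °C in sucrose buffer (300 mM sucrose, 50 mM Tris, 1 mM EDTA, pH 8.0), then incubated 3 h with 10 nM [3H]methoxytetrabenazine and test drug from 1 nM. Washed 3 × 3 min, dipped in 4 °C water, air-dried, film-exposed 2 weeks.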

Ki [3] | Structure (SMILES) | ID/g (Mus musculus [1]) | ID/g (Mus musculus [2])
0.012 µM | COc1cc2c(cc1OC)[C@H]1C[C@](C)(O)[C@H](CC(C)C)CN1CC2 | 1.79% | 2.35%
0.084 µM | CCC[C@]1(O)C[C@@H]2c3cc(OC)c(OC)cc3CCN2C[C@H]1CC(C)C | 1.96% | 4.26%
0.042 µM | CC[C@]1(O)C[C@@H]2c3cc(OC)c(OC)cc3CCN2C[C@H]1CC(C)C | 2% | 3.24%
0.0026 µM | COc1cc2c(cc1OC)[C@H]1C[C@@](C)(O)[C@H](CC(C)C)CN1CC2 | 1.96% | 2.09%
0.033 µM | COc1cc2c(cc1OC)[C@H]1C[C@@](O)(CC(C)C)[C@H](CC(C)C)CN1CC2 | 2.93% | 5.33%
0.136 µM | COc1cc2c(cc1OC)[C@H]1C[C@@](O)(C(C)C)[C@H](CC(C)C)CN1CC2 | 3.06% | 6.21%
– | COc1cc2c(cc1OC)[C@H]1CC(=O)[C@H](CC(C)C)CN1CC2 | 1.71% | 2.26%
